We go through three molecules from paper PMC12069899 (Acta Pharmaceutica Sinica. B, 2024).

Data set [1] concerns rats (mechanical hyperalgesia induced by Carr.). The experiment in a line: Randall–Selitto test, carrageenan inflammatory pain, peptide given i.d. In kind it is in vivo, Sprague–Dawley rat. Summed up: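 SD rats (180–220 g) received Carr. (1%, 5 μL) i.d. into the right hindpaw after baseline PWT. Test compound was given i.d. in 5 μL at the inflamed site 1.5 h after Carr. PWT was measured 2 h after dosing. AUC (g·min) was calculated per rat, and ΔPWT = PWT(post-drug) − PWT(pre-drug). Saline was the control. Dosing was blinded; mean ± SEM.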

A further data set concerns rats (thermal pain). As to the kind of experiment: Thermal laser test of hot pain. In kind it is in vivo, rat. The settings on record: i.d. 1200 ng/kg, 5 μL; laser 52.5 ± 0.5 °C; n = 5.
The subject of the next data set is rats (cold pain). As to the kind of experiment: Cold plantar test. In kind it is in vivo, rat. The settings on record: i.d. 1200 ng/kg, 5 μL; n = 5.
Data set [2] concerns stretch-activated cationic currents in mammalian astrocytes, cardiomyocytes, and the central nervous system. The following applies: ref [23], [24], [25], [26]; cited from earlier work.
Data set [3] has as its system rats (mechanical hyperalgesia and neuropathic pain). The settings on record: ref [1], [27]; cited from earlier work.
The test system of the next data set is Piezo1/Piezo2 channel. The settings on record: ref [63], [64]; cited from earlier work.
A further data set concerns TRPC1 and TRPC6. The settings on record: MS channels in DRG neurons; ref [27]; cited from earlier work.
Data set [4] relates to rats (analgesic tolerance, CCI). The experiment in a line: Chronic analgesic tolerance in CCI neuropathic pain. In kind it is in vivo, rat.
Data set [5] concerns mice (conditioned place preference). As to the kind of experiment: Conditioned place preference. The settings on record: s.c.; morphine 10 mg/kg; P10581 2 μg/kg, 100 μL; n = 5. In kind it is in vivo, mouse. Summed up:
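Two-chamber boxes (20 × 20 × 20 cm), one with vertical black-white stripes and one with horizontal stripes. Conditioning training was repeated for 4 days. On Day 5, 24 h after the final dose, mice were placed in the central chamber with free access to both chambers for 15 min. Score = time on the drug-paired side postconditioning minus preconditioning. Dosing was blinded.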

Data set [6] deals with TRPV4 channel. As to the kind of experiment: Analgesia in homozygous Trpv4−/− mice, CFA pain. The following applies: 5 mg/kg, 2 h or 3 h post-injection; n = 4–5. In kind it is in vivo, mouse.
For data set [7], the system named is TRPV4 channel. As to the kind of experiment: Whole-cell patch clamp, GSK101-evoked TRPV4 currents in HEK293. In kind it is cell-based. The settings on record: GSK101 0.3 μmol/L, extracellular; ∼25 °C. Summed up: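 HEK293 cells were transiently transfected with TRPV4 by lipofection. Whole-cell voltage clamp was performed 24 h after transfection at ~25 °C; currents were filtered at 2 kHz and digitized at 10 kHz. Current was evoked by the TRPV4 activator GSK101, with GSK219 as the selective inhibitor. Test compound stock was freshly diluted in normal saline.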
For orientation: Patch clamp records ionic current or voltage across a cell membrane.

No end group written: not given here.

Turning to “GsMTx4 (GCLEFWWKCNPNDDKCCRPKLKCSKLFKLCNFSF; ends and bridges not checked; cysteine pairing not given here; UniProt Q7YT39 47-80, looked up)”, in [1] (i.d. 0.6 μg/kg, 5 μL, n = 6), the “effect on PWT at low dose” value is “only a mild impact on PWT”. Further, in data set [1] (i.d., 2 h after injection, Hill equation fit, n = 5 per group, mean ± SEM), the “IC50 for anti-hyperalgesic effect (ΔPWT)” value is 689.3 ± 21.5 ng/kg. In [1] (i.d., Fig. 1G), the “dose dependence of analgesic effect” value was “dose-dependent”. Moreover, the “effect on paw withdrawal latency (PWL), hot pain” value in the data set on rats (thermal pain) is given as “did not change their PWL when compared to the saline group”. Also, in the data set with rats (cold pain), the “effect on PWL, cold pain” value is reported as “neither P10581 nor GsMTx4 at 1200 ng/kg (i.d. 5 μL) affected PWL following cold stimulus”. The “inhibition of stretch-activated cationic currents” value in [2] is given as “inhibit stretch-activated cationic currents”. The “reduction of mechanical hyperalgesia and neuropathic pain” value in [3] is “reduce mechanical hyperalgesia and neuropathic pain in rats”. For the same molecule, the “channel sensitivity to GsMTx4” value in the data set on Piezo1/Piezo2 channel was “sensitive to GsMTx4”; in the data set on TRPC1 and TRPC6, “GsMTx4-sensitive”.

Turning to `CN1CC[C@]23c4c5ccc(O)c4O[C@H]2[C@@H](O)C=C[C@H]3[C@H]1C5` [morphine], the “loss of anti-hyperalgesic effect on repeated injection” value in data set [4] (i.d. 5 mg/kg twice a day, CCI) is “completely lost its anti-hyperalgesic effect from Day 4”. In addition, the “chronic tolerance after repeated injections” value in data set [4] (i.d. twice a day, 9 days, from Day 8 after CCI, morphine 5 mg/kg, P10581 8 μg/kg) was “time-dependent decrease in PWT”. In data set [5], the CPP preference score result was “significantly increased CPP scores”. For the same molecule, the “anti-hyperalgesic effect of morphine in WT vs. Trpv4-deficient mice” value in the data set on TRPV4 channel [6] was “equally effective in the anti-hyperalgesic effects among wild-type and Trpv4-deficient mice”.

As to `CC(C)C[C@H](NC(=O)c1cc2ccccc2s1)C(=O)N1CCN(C(=O)[C@H](CO)NS(=O)(=O)c2ccc(Cl)cc2Cl)CC1` [GSK101], the “activation of TRPV4 current” value in the data set on TRPV4 channel [7] is “robust increase in the currents”.
